According to publication PMC5116011 (The Journal of antibiotics, 2016):
≈ marks a conversion by molar mass, not a printed value. Like-named read-outs stand apart in the source and are kept apart here.

How the values were obtained:
[1] = cited from earlier work
E. faecalis ATCC33186 = assay: MIC, microbroth dilution in Mueller-Hinton broth; format: cell-based; details: Enterococcus faecalis, ATCC33186, read-out: MIC EF
In short: (§1)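 CLSI broth microdilution in cation-adjusted Mueller-Hinton broth. Inocula were grown from MH agar colonies in MH broth, with a final inoculum of 10^5 CFU/ml. Test compound final range was 200–0.2 µg/ml, incubated 37°C for 18–20 h. MIC was the lowest concentration preventing visible growth. Runs were at least duplicate, and the mean MIC was reported.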

S. pyogenes ATCC700294 = assay: MIC, microbroth dilution in Mueller-Hinton broth; format: cell-based; details: Streptococcus pyogenes, ATCC700294, read-out: MIC SPy
In short: as §1

S. pneumoniae R6 = assay: MIC, microbroth dilution in Mueller-Hinton broth; format: cell-based; details: Streptococcus pneumoniae, R6, read-out: MIC SP
In short: as §1

B. anthracis sterne = assay: microbe, parasite or virus in culture; format: cell-based; details: Bacillus anthracis, read-out: MIC BA
B. subtilis ATCC23857 = assay: MIC, microbroth dilution in Mueller-Hinton broth; format: cell-based; details: Bacillus subtilis, ATCC23857, read-out: MIC BS
In short: as §1

[2] = test system: S. aureus -ATCC29213 (MSSA); assay: MIC, microbroth dilution in Mueller-Hinton broth; format: cell-based; details: Staphylococcus aureus, read-out: MIC MSSA
In short: as §1

S. aureus NRS 70 (MRSA) = assay: MIC, microbroth dilution in Mueller-Hinton broth; format: cell-based; details: Staphylococcus aureus, MRSA|NRS70, read-out: MIC MRSA
In short: as §1

E. coli BW25113 = assay: MIC, microbroth dilution in Mueller-Hinton broth; format: cell-based, Escherichia coli; details: for MIC EC MH+BP/CCCP / MIC EC +: E. coli BW25113; for MIC EC MH+BP/CCCP: MH broth with 30 µg/ml 2,2′-bipyridyl and 50 µg/ml CCCP; for MIC EC +: with clavulanic acid (6µg/ml); for MIC: Escherichia coli, BW25113, read-out: MIC EC, E. coli BW25113, Mueller-Hinton broth (Table 2)
[3] = test system: E. coli BW25113 ΔtolC derivative JW5503-1; assay: MIC, microbroth dilution in Mueller-Hinton broth; format: cell-based, Escherichia coli; details: for MIC: Escherichia coli
P. vulgaris ATCC 33420 = assay: MIC, microbroth dilution in Mueller-Hinton broth; format: cell-based; details: Proteus vulgaris, ATCC33420, read-out: MIC PV
P. mirabilis ATCC 25933 = assay: MIC, microbroth dilution in Mueller-Hinton broth; format: cell-based; details: Proteus mirabilis, ATCC25933, read-out: MIC PM
P. aeruginosa PA01 = assay: MIC, microbroth dilution in Mueller-Hinton broth; format: cell-based, Pseudomonas aeruginosa; details: for MIC PA MH+BP/CCCP / MIC PA +: P. aeruginosa PA01; for MIC PA MH+BP/CCCP: MH broth with 30 µg/ml 2,2′-bipyridyl and 50 µg/ml CCCP; for MIC PA +: with clavulanic acid (6µg/ml); for MIC: Pseudomonas aeruginosa
[4] = test system: E. coli BW25113 ΔampC derivative JW4111-2; format: cell-based, Escherichia coli; details: for MIC: Escherichia coli, BW25113, read-out: MIC ECΔampC −
[5] = test system: E. coli ATCC 35218 (Low-level TEM-1); assay: MIC with and without clavulanic acid; format: cell-based; details: for MIC ATCC 35218 (Low-level TEM-1) + CLV: with clavulanic acid (6 µg/ml)
In short: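 Mueller-Hinton broth microdilution per CLSI, run in parallel without and with the β-lactamase inhibitor clavulanic acid (6 µg/ml). MH-broth-grown inoculum was at 10^5 CFU/ml final, with test compound at 200–0.2 µg/ml final. Incubation was 37°C, 18–20 h, and the visible-growth endpoint was read. At least duplicate determinations; the mean MIC was reported.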

[6] = Relative binding affinity; format: physicochemical
In short: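 Chelator:Fe(III) stoichiometry was found by the continuous variation method. The apparent iron constant came from the drop in 460 nm absorbance of the preformed test compound–Fe(III) complex as EDTA concentration was raised. pM was calculated as –log free [Fe3+].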

[7] = BW25113, read-out: MIC ECΔtolC MH
[8] = BW25113, read-out: MIC ECΔtolC MH+BP

Compound | MIC (E. faecalis ATCC33186) | MIC (S. pyogenes ATCC700294) | MIC (S. pneumoniae R6) | MIC (B. anthracis sterne) | MIC (B. subtilis ATCC23857) | MIC [2] | MIC (S. aureus NRS 70 (MRSA)) | MIC EC MH+BP/CCCP (E. coli BW25113) | MIC EC + (E. coli BW25113) | MIC (E. coli BW25113) | MIC ([3]; BW25113, read-out: MIC ECΔtolC) | MIC [3, 7] | MIC [3, 8] | MIC ECΔtolC MH+BP/CCCP [3] | MIC ECΔtolC MH+CCCP [3] | MIC (P. vulgaris ATCC 33420) | MIC (P. mirabilis ATCC 25933) | MIC PA MH+BP/CCCP (P. aeruginosa PA01) | MIC PA + (P. aeruginosa PA01) | MIC (P. aeruginosa PA01; PA01, read-out: MIC PA) | further results
CN1[C@@H]([C@H]2CSC(c3ccccc3O)=N2)SC[C@H]1C(=O)O [pyochelin] | – | – | – | – | – | – | – | – | – | – | – | – | – | – | – | – | – | – | – | – | pM ([1]; pyochelin, ref [43], [44]): 6; Kd ([1]; read-out: Kd for iron, pyochelin, ref [43], [44]): 10 µM
O=C(N[C@H]1COC(=O)[C@@H](NC(=O)c2cccc(O)c2O)COC(=O)[C@@H](NC(=O)c2cccc(O)c2O)COC1=O)c1cccc(O)c1O [enterobactin] | – | – | – | – | – | – | – | – | – | – | – | – | – | – | – | – | – | – | – | – | pM ([1]; E. coli enterobactin, ref [42]): 35.6
CC1(C)SC2C(NC(=O)C(NC(=O)C3=C(O)C(Cc4ccsc4)NC3=O)c3ccccc3)C(=O)N2C1C(=O)O (stereo not drawn) [Compound 2916] | 25 µg/mL (≈ 43.8 µM) | 0.39 µg/mL (≈ 0.683 µM) | < 0.2 µg/mL | 1.56 µg/mL (≈ 2.73 µM) | 1.56 µg/mL (≈ 2.73 µM) | < 0.2 µg/mL | 50 µg/mL (≈ 87.6 µM) | 12.5 µg/mL (≈ 21.9 µM) | 12.5 µg/mL | 50 µg/mL (≈ 87.6 µM) | 1.56 µg/mL (≈ 2.73 µM) | 1.56 µg/mL (≈ 2.73 µM) | 1.56 µg/mL (≈ 2.73 µM) | 0.78 µg/mL (≈ 1.37 µM) | 0.78 µg/mL (≈ 1.37 µM) | 6.25 µg/mL (≈ 11 µM) | 6.25 µg/mL (≈ 11 µM) | 6.25 µg/mL (≈ 11 µM) | 6.25 µg/mL | 25 µg/mL (≈ 43.8 µM) | MIC (P. aeruginosa PA01; PA01, read-out: MIC PA MH): 25 µg/mL (≈ 43.8 µM); MIC (P. aeruginosa PA01; PA01, read-out: MIC PA MH+BP): 25 µg/mL (≈ 43.8 µM); MIC (P. aeruginosa PA01; PA01, read-out: MIC PA MH+CCCP): 12.5 µg/mL (≈ 21.9 µM); MIC [4]: 6.25 µg/mL (≈ 11 µM); MIC ECΔampC + [4]: 3.13 µg/mL; MIC ATCC 35218 (Low-level TEM-1) + CLV [5]: 25 µg/mL; pM (–log [Fe^3+]) ([6]; 10^−5 M total iron chelator and 10^−6 M total Fe^3+ at pH 7.4): 20.3; apparent binding constant (Kd, app) for iron (III) ([6]; EDTA competition, MeOH:Tris buffer, pH 7.4 (98:2), 3:1 complex): 0.55 × 10^−29 M^3
pyoverdin | – | – | – | – | – | – | – | – | – | – | – | – | – | – | – | – | – | – | – | – | pM ([1]; P. aeruginosa pyoverdin, ref [45], [46]): 27
CC1(C)SC2C(NC(=O)C(NC(=O)C3=C(O)C(Cc4ccccc4)NC3=O)c3ccccc3)C(=O)N2C1C(=O)O (stereo not drawn) [Compound 2781] | 25 µg/mL (≈ 44.3 µM) | 0.39 µg/mL (≈ 0.691 µM) | < 0.2 µg/mL | 3.13 µg/mL (≈ 5.54 µM) | 0.78 µg/mL (≈ 1.38 µM) | < 0.2 µg/mL | 25 µg/mL (≈ 44.3 µM) | 3.13 µg/mL (≈ 5.54 µM) | 6.25 µg/mL | 100 µg/mL (≈ 177 µM) | 3.13 µg/mL (≈ 5.54 µM) | 3.13 µg/mL (≈ 5.54 µM) | 3.13 µg/mL (≈ 5.54 µM) | 1.56 µg/mL (≈ 2.76 µM) | 1.56 µg/mL (≈ 2.76 µM) | 6.25 µg/mL (≈ 11.1 µM) | 3.13 µg/mL (≈ 5.54 µM) | 1.56 µg/mL (≈ 2.76 µM) | 3.13 µg/mL | 12.5 µg/mL (≈ 22.1 µM) | MIC (P. aeruginosa PA01; PA01, read-out: MIC PA MH): 12.5 µg/mL (≈ 22.1 µM); MIC (P. aeruginosa PA01; PA01, read-out: MIC PA MH+BP): 6.25 µg/mL (≈ 11.1 µM); MIC (P. aeruginosa PA01; PA01, read-out: MIC PA MH+CCCP): 3.13 µg/mL (≈ 5.54 µM); MIC (P. aeruginosa PA01; PA01, read-out: MIC PA −): 12.5 µg/mL (≈ 22.1 µM); MIC [4]: 6.25 µg/mL (≈ 11.1 µM); MIC ECΔampC + [4]: 3.13 µg/mL; MIC ([5]; Escherichia coli, ATCC35218, read-out: MIC ATCC 35218 (Low-level TEM-1) - CLV): > 200 µg/mL; MIC ATCC 35218 (Low-level TEM-1) + CLV [5]: 25 µg/mL
